According to ChEMBL document CHEMBL3861959, “Synthesis and antiproliferative evaluation of novel 2-(4H-1,2,4-triazole-3-ylthio)acetamide derivatives as inducers of apoptosis in cancer cells” (Eur J Med Chem, 2016):
In brackets after ≈: the same amount, converted by molar mass.

Key:
[1] = Selectivity index, ratio of CC50 for human MT4 cells to EC50 for HIV2 ROD; type: toxicity, cell-based; conditions: read-out: Ratio CC50/EC50
Method in brief: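 HIV-1 IIIB and HIV-2 ROD tested in MT-4 cells by MTT. Serial fivefold dilutions of compound added to triplicate mock- and virus-infected wells. MT-4 cells at 6 × 10^5 cells/mL. Absorbance read at 540/690 nm; median OD of three wells used. CC50 is the concentration reducing mock-infected OD540 by 50%. […]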

[2] = Cytotoxicity against human SF268 cells assessed as cell growth at 10^-5 M after 48 hrs by SRB assay relative to control; type: functional; conditions: SF-268, 48 h, read-out: Activity
Method in brief: (§1)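 NCI single-dose primary screen run under the US NCI protocol. Compounds tested at 10 µM across the 60-cell-line panel, with growth percent reported for each line.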

[3] = Cytotoxicity against human RPMI8226 cells assessed as cell growth at 10^-5 M after 48 hrs by SRB assay relative to control; type: functional; conditions: RPMI-8226, 48 h, read-out: Activity; method in brief: as §1
[4] = Cytotoxicity against human ACHN cells assessed as cell growth at 10^-5 M after 48 hrs by SRB assay relative to control; type: functional; conditions: read-out: Activity; method in brief: as §1
[5] = Cytotoxicity against human MALME-3M cells assessed as cell growth at 10^-5 M after 48 hrs by SRB assay relative to control; type: functional; conditions: read-out: Activity; method in brief: as §1
[6] = Cytotoxicity against human CCRF-CEM cells assessed as cell growth at 10^-5 M after 48 hrs by SRB assay relative to control; type: functional; conditions: read-out: Activity; method in brief: as §1
[7] = Cytotoxicity against human SKOV3 cells assessed as cell growth at 10^-5 M after 48 hrs by SRB assay relative to control; type: functional; conditions: SK-OV-3, 48 h, read-out: Activity
Method in brief: (§2)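 Single-dose NCI 60-cell-line screen run under the US NCI protocol. Compounds tested at 10 µM. Read-out is growth percent for each cell line.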

[8] = Cytotoxicity against human DU145 cells assessed as cell growth at 10^-5 M after 48 hrs by SRB assay relative to control; type: functional; conditions: DU-145, 48 h, read-out: Activity; method in brief: as §1
[9] = Cytotoxicity against human SK-MEL-28 cells assessed as cell growth at 10^-5 M after 48 hrs by SRB assay relative to control; type: functional; conditions: SK-MEL-28, 48 h, read-out: Activity; method in brief: as §2
[10] = Cytotoxicity against human SNB75 cells assessed as cell growth at 10^-5 M after 48 hrs by SRB assay relative to control; type: functional; conditions: SNB-75, 48 h, read-out: Activity; method in brief: as §2
[11] = Cytotoxicity against human LOXIMVI cells assessed as cell growth at 10^-5 M after 48 hrs by SRB assay relative to control; type: functional; conditions: LOX IMVI, read-out: Activity; method in brief: as §1
[12] = Cytotoxicity against human SW620 cells assessed as cell growth at 10^-5 M after 48 hrs by SRB assay relative to control; type: functional; conditions: SW-620, 48 h, read-out: Activity; method in brief: as §2
[13] = tested on: Human immunodeficiency virus 1; experiment: Antiviral activity against HIV1 3B infected in human MT4 cells assessed as protection against virus-induced cytopathic effect after 5 days MTT assay; type: functional, cell-based; conditions: Human immunodeficiency virus 1, 3B, MT4, 120 h
Method in brief: (§3)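 HIV-1 strain IIIB and HIV-2 strain ROD in MT-4 cells, MTT-based. Test compounds in serial five-fold dilutions, in triplicate wells run alongside mock-infected cells, with untreated infected and mock controls. MT-4 cells resuspended at 6 × 10^5 cells/mL. Absorbance read at 540 and 690 nm, median OD of three wells. EC50 is the 50% effective concentration.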

[14] = Cytotoxicity against human T47D cells assessed as cell growth at 10^-5 M after 48 hrs by SRB assay relative to control; type: functional; conditions: read-out: Activity; method in brief: as §2
[15] = Cytotoxicity against human Caki1 cells assessed as cell growth at 10^-5 M after 48 hrs by SRB assay relative to control; type: functional; conditions: CAKI-1, 48 h, read-out: Activity; method in brief: as §1
[16] = Cytotoxicity against human MDA-MB-435 cells assessed as cell growth at 10^-5 M after 48 hrs by SRB assay relative to control; type: functional; conditions: MDA-MB-435, 48 h, read-out: Activity; method in brief: as §1
[17] = Cytotoxicity against human A498 cells assessed as cell growth at 10^-5 M after 48 hrs by SRB assay relative to control; type: functional; conditions: A498, 48 h, read-out: Activity; method in brief: as §1
[18] = Cytotoxicity against human MDA-MB-468 cells assessed as cell growth at 10^-5 M after 48 hrs by SRB assay relative to control; type: functional; conditions: MDA-MB-468, 48 h, read-out: Activity; method in brief: as §1
[19] = Cytotoxicity against human BT549 cells assessed as cell growth at 10^-5 M after 48 hrs by SRB assay relative to control; type: functional; conditions: BT-549, 48 h, read-out: Activity; method in brief: as §1
[20] = Cytotoxicity against human KM12 cells assessed as cell growth at 10^-5 M after 48 hrs by SRB assay relative to control; type: functional; conditions: KM12, 48 h, read-out: Activity; method in brief: as §1
[21] = Cytotoxicity against human U251 cells assessed as cell growth at 10^-5 M after 48 hrs by SRB assay relative to control; type: functional; conditions: U-251, 48 h, read-out: Activity; method in brief: as §2
[22] = Cytotoxicity against human NCI-ADR-RES cells assessed as cell growth at 10^-5 M after 48 hrs by SRB assay relative to control; type: functional; conditions: read-out: Activity; method in brief: as §1
[23] = Cytotoxicity against human NCI-H23 cells assessed as cell growth at 10^-5 M after 48 hrs by SRB assay relative to control; type: functional; conditions: NCI-H23, 48 h, read-out: Activity; method in brief: as §1
[24] = Cytotoxicity against human SN12C cells assessed as cell growth at 10^-5 M after 48 hrs by SRB assay relative to control; type: functional; conditions: read-out: Activity; method in brief: as §2
[25] = Cytotoxicity against human HCT15 cells assessed as cell growth at 10^-5 M after 48 hrs by SRB assay relative to control; type: functional; conditions: HCT-15, 48 h, read-out: Activity; method in brief: as §1
[26] = Cytotoxicity against human SK-MEL-2 cells assessed as cell growth at 10^-5 M after 48 hrs by SRB assay relative to control; type: functional; conditions: SK-MEL-2, 48 h, read-out: Activity; method in brief: as §2
[27] = Antiviral activity against HIV2 ROD infected in human MT4 cells assessed as protection against virus-induced cytopathic effect after 5 days MTT assay; type: functional, cell-based, Human immunodeficiency virus type 2 (ISOLATE ROD); conditions: Human immunodeficiency virus 2, MT4, 120 h; method in brief: as §3
[28] = Cytotoxicity against human MT4 cells assessed as decrease in cell viability after 5 days by MTT assay; type: toxicity, cell-based
Method in brief: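 MT-4 cells in mock-infected wells of the anti-HIV MTT setup. Compounds in serial five-fold dilutions in triplicate, cells at 6 × 10^5 cells/mL. Absorbance at 540 and 690 nm, median OD of three wells. CC50 is the concentration that lowers OD540 of the mock-infected control by 50%.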

[29] = Cytotoxicity against human SR cells assessed as cell growth at 10^-5 M after 48 hrs by SRB assay relative to control; type: functional; conditions: read-out: Activity; method in brief: as §2
[30] = Cytotoxicity against human MCF7 cells assessed as cell growth at 10^-5 M after 48 hrs by SRB assay relative to control; type: functional; conditions: MCF7, 48 h, read-out: Activity; method in brief: as §1
[31] = Cytotoxicity against human SNB19 cells assessed as cell growth at 10^-5 M after 48 hrs by SRB assay relative to control; type: functional; conditions: SNB-19, 48 h, read-out: Activity; method in brief: as §2

SMILES	selectivity ratio [1]	growth at 10 µM [2] [%]	growth at 10 µM [3] [%]	growth at 10 µM [4] [%]	growth at 10 µM [5] [%]	growth at 10 µM [6] [%]	growth at 10 µM [7] [%]	growth at 10 µM [8] [%]	growth at 10 µM [9] [%]	growth at 10 µM [10] [%]	growth at 10 µM [11] [%]	growth at 10 µM [12] [%]	EC50 [13] [µg/mL]	growth at 10 µM [14] [%]	growth at 10 µM [15] [%]	growth at 10 µM [16] [%]	growth at 10 µM [17] [%]	growth at 10 µM [18] [%]	growth at 10 µM [19] [%]	growth at 10 µM [20] [%]	also measured
Cc1ccc(C(C)C)c(OCc2nnc(SCC(=O)Nc3ccc(Cl)cc3)n2Cc2ccccc2)c1	< 1	88.6	83.8	41.6	75.6	72.7	109	90.5	113	93.6	64.4	65.9	> 65.9	78.6	93.9	103	78	72.3	97.4	76.9	growth at 10 µM [21]: 40.9%; growth at 10 µM [22]: 69.1%; growth at 10 µM [23]: 80.6%; growth at 10 µM [24]: 56.5%; growth at 10 µM [25]: 76.7%; growth at 10 µM [26]: 108%; EC50 [27]: > 65.9 µg/mL; CC50 at 120 h [28]: 65.9 µg/mL (≈ 126 µM); growth at 10 µM [29]: -6.63%; growth at 10 µM [30]: 75.7%; growth at 10 µM [31]: 80.3%
CC(=O)Nc1ccc(OCc2nnc(SCC(=O)Nc3ccc(Br)cc3)n2Cc2ccccc2)cc1	≤ 1	70.9	72.2	58.6	93.8	56.3	110	72.6	102	103	33.4	59	> 3.99	69.6	72.5	66	82.1	77.8	72.4	56.4	growth at 10 µM [21]: 88.5%; growth at 10 µM [22]: 68.2%; growth at 10 µM [23]: 75.2%; growth at 10 µM [24]: 85.7%; growth at 10 µM [25]: 60.4%; growth at 10 µM [26]: 72.2%; EC50 [27]: > 3.99 µg/mL; CC50 at 120 h [28]: ≥ 3.99 µg/mL; growth at 10 µM [29]: 97.7%; growth at 10 µM [30]: 70.2%; growth at 10 µM [31]: 92.3%
Cc1ccc(C(C)C)c(OCc2nnc(SCC(=O)Nc3ccc(S(N)(=O)=O)cc3)n2Cc2ccccc2)c1	< 1	74	40.8	76	84.3	35.6	109	82.3	89.3	93.8	68.2	91.7	> 13	33.3	81.1	76.2	74.7	70.5	65.8	54.3	growth at 10 µM [21]: 64.6%; growth at 10 µM [22]: 77.1%; growth at 10 µM [23]: 63.8%; growth at 10 µM [24]: 81.6%; growth at 10 µM [25]: 64.2%; growth at 10 µM [26]: 80.9%; EC50 [27]: > 13 µg/mL; CC50 at 120 h [28]: 13 µg/mL (≈ 23 µM); growth at 10 µM [29]: 65.1%; growth at 10 µM [30]: 50%; growth at 10 µM [31]: 88.4%
